An excerpt weighted towards active compounds, which were near 1% of everything screened.
MT stabilizer – microtubule stabilization, imaging screen; HeLa tubulin immunostaining HCS, 24 h; share of cells brighter than vehicle mean+2SD; % tubulin-high responders, % at 10 µM; 200,000 compounds, 0.83% hits;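 active = plate Z-score above 3 for both tubulin-high and condensed-nucleus cell shares, with cell loss under 80%, at 10 µM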;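 note: anti alpha tubulin signal scored within the nucleus-defined area of each cell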
TLR4-MyD88 BLA – TLR4-MyD88 interaction inhibition in cells. O00206+Q99836. HeLa CL3-4 TLR4/MyD88 BLA complementation, FRET ratio. inhibition, % at 8.4 µM. 200,000 compounds, 0.18% hits. AID 861; in the data active = inhibition above about 25%;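 note: 0% = vehicle and 100% = reference inhibitor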
bCat nuc transl – beta-catenin nuclear translocation modulation | 190,000 compounds, 0.3% hits | nuclear translocation activity, % at 5 µM | HeLa beta-catenin nuclear translocation, immunofluorescence imaging;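 active = nuclear translocation activity above 50% at 5 µM, with a well cell count of 50 or more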;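 note: per-cell ratio of nuclear to cytoplasmic median beta-catenin stain intensity; plate controls were DMSO negative control for no effect and GSK-3 inhibitor IX positive control for full effect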
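Test system: human HeLa cell line; Doses: 5 µM primary, 0.02–20 µM confirmation; Incubation: 24 h compound exposure, 37°C; Detection: beta-catenin immunofluorescence imaging with DAPI; Read-out: beta-catenin nuclear/cytoplasmic ratio, % activation.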
TLR9-MyD88 block – inhibitors of human TLR9-MyD88 binding; 340,000 compounds, 0.21% hits; inhibition, % at 4.98 µM; Q9NR96+Q99836; AID 504734; CHO BLA complementation TLR9-MyD88, CCF4 FRET ratio;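 active = inhibition above the mean over all tested compounds plus 3 SD, cut at about 21% in these data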;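 note: 0% = DMSO only wells and 100% = clavulanate BLA inhibitor control wells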
NOD2-RIPK2 inh – NOD2-RIPK2 protein interaction inhibition; inhibition, % at 4.98 µM; O43353; 360,000 compounds, 0.38% hits; CHO BLA complementation NOD2-RIPK2, CCF4 ratio; in the data active = inhibition above about 21%;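 note: 0% = vehicle only and 100% = reference blocker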
Hsp70 activator – switches on Hsp70 transcription. activation, % at 10 µM. AID 1203. HeLa Hsp70 promoter luciferase reporter, luminescence; scaled: vehicle 0, proteasome-inhibitor control 100%. 200,000 compounds, 0.04% hits;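 active = activation above the mean across all tested compounds plus 3 SD, cutoff set per campaign, cut at about 5.5% in these data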;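 note: 100% = MG132 at 30 µM as the positive control and 0% = DMSO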
NOD2-RIPK2 conf – confirmation of human NOD2-RIPK2 interaction inhibitors; shares compounds with NOD2-RIPK2 inh; CHO cells, NOD2-RIPK2 BLA complementation, CCF4 FRET; inhibition, % at 4.98 µM; 1,200 compounds, 70% hits; AID 624370;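 active = mean inhibition across replicates above a set limit taken from the earlier primary screen, cut at about 21% in these data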;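 note: 0% = DMSO-only wells and the high end = clavulanate BLA-blocked wells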
NOD2 BLA counter – hits BLA reporter in NOD2-RIPK2 inhibitor counterscreen; inhibition, % at 4.98 µM; shares compounds with NOD2-RIPK2 inh; CHO BLA reporter, CCF4 FRET ratio; 1,200 compounds, 57% hits;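 active = mean inhibition above the low-control mean inhibition plus three low-control SD, cut at about 11% in these data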;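 note: 0% = DMSO only wells and 100% = clavulanate high control wells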
Starred values were filed as active, the others as inactive; x = no result given.

SMILES	MT stabilizer	TLR4-MyD88 BLA	bCat nuc transl	TLR9-MyD88 block	NOD2-RIPK2 inh	Hsp70 activator	NOD2-RIPK2 conf	NOD2 BLA counter
COc1ccc(Cl)cc1NC(=O)CN(C)C(=O)c1ccc(COc2ccccc2)cc1	x	x	x	3	11	x	x	x
COc1ccc(C(O)c2ncc(-c3cccc(C(F)(F)F)c3)[nH]2)cc1F (stereo unspecified)	x	x	x	x	0	x	x	x
Cc1cc(C)n(-c2nnc(C)n2/N=C/c2ccco2)n1	1	10	x	-2	-5	0	x	x
CC(C)(C)NC(=O)C(CCc1ccccc1)n1c(=O)c(-c2cc3ccccc3[nH]2)nc2ccccc21 (stereo unspecified)	x	x	x	x	44*	x	40*	66*
CN1CCN(Cc2c(O)c(Cl)cc3c(-c4ccccc4)cc(=O)oc23)CC1	6	5	-9	5	21*	0	21*	24*
Cc1ccc(NC(=O)C(OC(=O)c2ccc(O)cc2)c2ccccc2)cc1Cl (stereo unspecified)	2	-15	1	-6	35*	0	-10	-3
CC(C)COc1ccc(-c2nn(-c3ccccc3)cc2C(=O)Nc2nccs2)cc1	1	-10	-9	-13	-3	0	x	x
O=c1nc(Oc2ccccc2)nc2ncccn12	x	x	x	-2	-4	x	x	x
CCc1cccc(CC)c1N1C(=O)C2=C(SCCCS2)C1=O	x	x	x	16	40*	x	35*	38*
COc1ccc(C(=O)C(CN2CCOCC2)c2ccccc2)cc1F (stereo unspecified)	4	-3	2	4	58*	0	-4	-5
CCSc1ccc(-c2cc(NC=O)c3ncc(-c4cccc(C(=O)NCCN(C)C)c4)n3c2)cc1	x	x	x	x	23*	x	25*	-2
CN(C)CCC(=O)C(Cc1ccccc1)c1ccccc1 (stereo unspecified)	x	x	x	3	35*	x	28*	2
CCN(CC(=O)Nc1c(F)cccc1F)C(=O)c1cccc(S(=O)(=O)NCc2ccccc2)c1	x	x	x	-2	-13	x	x	x
CCCN(CC(=O)Nc1ccccc1C)C(=O)/C=C/c1ccc(OC)c(OC)c1	x	x	x	1	-4	x	x	x
CCN(CC(=O)Nc1ccccc1OC)Cc1csc(CC(=O)Nc2ccc(C)cc2)n1	x	x	x	-4	2	x	x	x
Nc1nc2ncccn2c1-c1ccc(C(F)(F)F)cc1	x	x	x	x	25*	x	28*	34*
Cc1ccnc(N/C=C(\C#N)c2nc(-c3cccc(Br)c3)cs2)c1	3	8	0	15	27*	0	30*	30*
CCC(C)Sc1cccc(-c2nc3ccc(C)cn3c2NC2CCCCC2)c1 (stereo unspecified)	x	x	x	1	-9	x	x	x
C=CC[C@@H](CC(=O)N[C@@H](CO)Cc1ccccc1)C(=O)N[C@@H](COC(=O)[C@H](CC=C)CC(=O)OC(C)(C)C)Cc1c[nH]c2ccccc12	x	x	x	0	-6	x	x	x
c1ccc2c(c1)ccc1nnnn12	x	x	x	1	-8	x	x	x
CC(C)(C)NC(=O)C(c1ccc(C(F)(F)F)cc1)n1c(=O)c(-c2cc3ccccc3[nH]2)nc2ccccc21 (stereo unspecified)	x	x	x	x	45*	x	41*	66*
O=C(CN1CCSCC1)N/N=C/c1cccc(Cl)c1	6	4	-2	2	-8	0	x	x
Cc1ccc(NN2C(=O)C=CC2=O)cc1	5	-17	x	-12	-3	0	x	x
CCOC(=O)N1CCN(C(=O)C[C@@H]2C[C@@]3(C(=O)OC)CC(C)(C)CC=C3N(Cc3cccc4ccccc34)C2=O)CC1	x	x	x	x	-7	x	x	x
c1ccn2cc(-c3ccc4c(c3)OCCO4)nc2c1	3	-6	0	-4	-10	0	x	x
SMILES	MT stabilizer	TLR4-MyD88 BLA	bCat nuc transl	TLR9-MyD88 block	NOD2-RIPK2 inh	Hsp70 activator	NOD2-RIPK2 conf	NOD2 BLA counter
Cc1cc(C)cc(-n2ncc3c2CCCC3NC(=O)CN2CCCCC2=O)c1 (stereo unspecified)	x	x	x	0	12	x	x	x
COc1ccccc1NS(=O)(=O)c1c(C)[nH]c(C)c1C(=O)N1CCCC1	x	x	x	-9	36*	x	-5	-7
COc1ccc(CCNC(=O)c2ccc3nc(N4CCCCC4)sc3c2)cc1OC	x	x	x	-1	-4	x	x	x
O=C(OCCN1C(=O)c2ccccc2C1=O)c1cc(S(=O)(=O)N2CCOCC2)ccc1Cl	7	1	-4	2	-5	0	x	x
Cc1cn([C@H]2C[C@H](O)[C@@H](/C=C/C(=O)NCCN3CCCCC3)O2)c(=O)[nH]c1=O	x	x	x	x	61*	x	-2	-7
O=C(NCc1ccccc1)C(c1cc2ccccc2o1)n1c(=O)c(-c2cc3ccccc3[nH]2)nc2ccccc21 (stereo unspecified)	x	x	x	x	51*	x	46*	67*
O=C1C=CC(=O)N1c1ccc2c(c1)Cc1cc(F)ccc1-2	x	x	x	4	23*	x	64*	16*
O=C(COc1ccccc1C(=O)c1cnn(-c2ccccc2)c1)Nc1ccc2ccccc2c1	8	-5	-2	-1	6	0	x	x
COc1ccc(NC(=O)C(c2ccc(OC)cc2)n2c(=O)c(-c3cc4ccccc4[nH]3)nc3ccccc32)cc1 (stereo unspecified)	x	x	x	x	44*	x	40*	66*
O=C(Nc1ccc2nc3n(c(=O)c2c1)CCCCC3)c1c(F)ccc([N+](=O)[O-])c1F	x	x	x	11	23*	x	23*	-2
O=C(Cn1ncc(Cl)c(Cl)c1=O)Nc1ccc2c(c1)OCO2	x	x	x	10	21*	x	25*	5
CCN(CC)c1ccc(C=C(c2nnnn2-c2ccccc2)c2nnnn2-c2ccccc2)cc1	5	2	-2	3	27*	0	30*	30*
CCCCCc1ccc2cc(C#N)ccc2n1	x	x	x	x	-2	x	x	x
CC(=O)Nc1c(Cl)cnn(-c2ccccc2)c1=O	x	x	x	x	22*	x	7	-4
COc1ccc(C)c2sc(NC(=O)c3cccc(N4C(=O)CCC4=O)c3)nc12	x	x	x	-1	22*	x	3	-2
CCc1nc2ccc(C(=O)Nc3cccc(OC)c3)cn2c1N(CC)CCN(C)C	x	x	x	x	-1	x	x	x
O=C(NCc1ccccc1)C(c1ccccc1)n1c(=O)c(-c2cc3ccccc3[nH]2)nc2ccccc21 (stereo unspecified)	x	x	x	x	48*	x	44*	65*
COC(=O)c1ccc(C)c(NS(=O)(=O)c2ccc(C)c([N+](=O)[O-])c2)c1	3	-14	-3	-1	-3	0	x	x

Source: PubChem BioAssay (several laboratories)
